# Screening data (PubChem BioAssay)
# Only some compounds are listed: those with a hit (about 3.7% of all), similar ones and a draw of the others.
# NPY Y1 blocker – antagonists of human neuropeptide Y receptor Y1; P25929; HEK293-CNG Y1 cells, membrane potential fluorescence; NPY at EC95, then isoproterenol; inhibition, % at 3.6 µM; 200,000 compounds, 1% hits;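 active = inhibition above the campaign mean inhibition of all tested compounds plus 3 SD, cut at about 20% in these data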;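 note: 0% = DMSO wells given NPY plus isoproterenol and 100% = isoproterenol alone without NPY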
#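 Material: HEK293 cells with Y1 receptor plus CNG channel; times: compound incubation 1 h at room temperature, readout 45 min post-stimulation; signal: fluorescence, membrane potential probe; read-out basis: fluorescence ratio normalized to % inhibition between controls; benchmarks: full-block control isoproterenol-only wells, zero-block control NPY plus isoproterenol wells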
# KCC2 mod – modulates chloride dependent transport by human KCC2; AID 1456; KCC2 cells, thallium flux FluoZin-2 fluorescence; B-score of Tl+ flux slope (higher = more flux/activation; lower = inhibition) at 10 µM; 190,000 compounds, 2.2% hits; Q9H2X9;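 active = thallium flux slope and its plate-corrected score both differing from the plate sample mean at a set confidence after two filtering rounds, in either direction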;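 note: slope of fluorescence scaled to starting intensity during 10 to 20 s after thallium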
# NPY-Y1 PAM-ag – potentiates or activates human NPY-Y1 receptor; NPY-Y1 expressing cells, potentiator/agonist activation; activation, % at 3.6 µM; 220,000 compounds, 0.37% hits; AID 1304; in the data active = activation above about 33%, passing the limit was not always enough;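 note: cells stimulated with NPY at EC10 then isoproterenol at EC100; 0% = low agonist plus stimulus and 100% = saturating agonist plus stimulus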
# NPY-Y2 PAM-ag – potentiates or activates human NPY-Y2 receptor; activation, % at 3.6 µM; P49146; cells expressing NPY-Y2, potentiator/agonist read-out; 220,000 compounds, 0.45% hits; in the data active = activation above about 27%;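 note: cells stimulated with NPY near EC25 plus isoproterenol at EC100; 0% = vehicle plus submaximal agonist and 100% = vehicle plus saturating agonist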
# Furin inh – blocks human furin protease activity. inhibition, % at 20 µM or 30 µM. purified furin, fluorogenic substrate cleavage. P09958. 220,000 compounds, 0.061% hits; in the data active = inhibition above about 25%
# Target sequence (P09958 108-714 limits assumed): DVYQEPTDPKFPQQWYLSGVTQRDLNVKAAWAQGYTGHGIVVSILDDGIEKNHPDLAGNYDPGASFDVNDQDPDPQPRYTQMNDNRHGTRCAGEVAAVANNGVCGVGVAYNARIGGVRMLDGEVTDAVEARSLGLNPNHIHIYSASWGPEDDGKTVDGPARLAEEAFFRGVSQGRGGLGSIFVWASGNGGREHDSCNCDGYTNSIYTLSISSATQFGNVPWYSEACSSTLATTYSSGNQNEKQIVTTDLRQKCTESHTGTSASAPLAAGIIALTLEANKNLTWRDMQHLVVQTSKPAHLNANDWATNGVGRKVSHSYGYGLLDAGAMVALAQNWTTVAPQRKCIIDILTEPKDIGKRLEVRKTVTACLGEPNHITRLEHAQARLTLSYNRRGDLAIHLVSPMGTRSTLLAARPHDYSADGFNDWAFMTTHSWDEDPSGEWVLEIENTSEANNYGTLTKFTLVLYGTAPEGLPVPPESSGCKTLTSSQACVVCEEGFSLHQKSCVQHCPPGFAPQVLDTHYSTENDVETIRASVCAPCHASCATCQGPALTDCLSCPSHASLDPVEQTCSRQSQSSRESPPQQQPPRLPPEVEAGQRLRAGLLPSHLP
# NPY Y2 blocker – NPY-Y2 (human) receptor antagonism; P49146; NPY-Y2 expressing cells, antagonist mode; inhibition, % at 2.7 µM; 140,000 compounds, 0.99% hits; in the data active = inhibition above about 17%;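 note: 0% = vehicle with agonist challenge and 100% = reference antagonist with challenge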
# NPY-Y2 confirm – confirmation of human NPY-Y2 receptor potentiators or agonists. cell-based NPY-Y2 potentiator/agonist assay. AID 1539. 450 compounds, 20% hits. shares compounds with NPY-Y2 PAM-ag. activation, % at 3.6 µM; in the data active = activation above about 33%
# NPY-Y1 potentiator – potentiates or activates NPY-Y1, counter-screen for NPY-Y2 hits. 450 compounds, 20% hits. activation, % at 3.6 µM. shares compounds with NPY-Y2 PAM-ag. AID 1651. Y1 HEK293-CNG cells, membrane potential fluorescence; in the data active = activation above about 45%;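 note: cells stimulated with submaximal NPY then isoproterenol with phosphodiesterase inhibitor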
# NPY-Y1 agonist 2 – activates human NPY-Y1, counter-screen for NPY-Y2 potentiators; HEK293 Y1-CNGC, membrane potential fluorescence, agonism; 450 compounds, 37% hits; activation, % at 3.6 µM; shares compounds with NPY-Y2 PAM-ag;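 active = activation above the mean of DMSO-only control wells plus 3 SD, cut at about 18% in these data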;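 note: cells stimulated with 1 µM isoproterenol plus the PDE inhibitor Ro 20-1724; 0% = isoproterenol with DMSO and no NPY and 100% = 40 nM NPY; Y1 agonists lower the membrane potential dye signal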
# CNGC inhibitor – blocks CNG channel activity, counter-screen for NPY-Y2 potentiators; shares compounds with NPY-Y2 PAM-ag; inhibition, % at 3.6 µM; 450 compounds, 32% hits; AID 1703; HEK293-CNG parental, isoproterenol cAMP, membrane potential fluorescence;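 active = inhibition above the control-well mean plus 3 SD of those wells, cut at about 22% in these data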;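 note: 0% = DMSO with isoproterenol and 100% = DMSO without isoproterenol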
# Y2 agonist ctr – activates human NPY-Y2 receptor in potentiator counter-screen | AID 1710 | activation, % at 3.6 µM | HEK293 Y2/CNGC cells, membrane potential fluorescence, agonist mode | 450 compounds, 56% hits | shares compounds with NPY-Y2 PAM-ag;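 active = activation above the mean of solvent-only control wells plus 3 SD, cut at about 10% in these data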;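 note: cells stimulated by isoproterenol with no NPY added so direct agonism is tested; 0% = DMSO with isoproterenol alone and 100% = NPY at EC100 plus isoproterenol; agonism lowers probe fluorescence through less cAMP and CNG channel opening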
# KCC2 sec1 – confirmation of human KCC2 transport modulators; shares compounds with KCC2 mod; HEK293-KCC2, thallium flux, FluoZin2 fluorescence; active compounds read high; normalised thallium flux (F/F0 slope) at 10 µM; 3,700 compounds, 15% hits;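 active = thallium flux slope above the same plate's solvent-only control mean plus 3 SD; inconclusive = the two replicate wells disagree; inactive = no significant difference from solvent-only control wells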
# KCC2 bumet counter – bumetanide-insensitive thallium flux in KCC2 cells with ouabain, counter-screen; shares compounds with KCC2 mod; normalized thallium flux at 10 µM; HEK293-KCC2 + bumetanide/ouabain, thallium flux FluoZin2; active compounds read high; 3,700 compounds, 49% hits; AID 1714;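 active = thallium entry rate above the same plate's blocked-transporter control wells by more than 3 SD; inconclusive = the two repeat wells disagree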;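 note: raw slope of fluorescence over initial fluorescence between 10 and 20 s after thallium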
# KCC2 sec2 – confirmation of human KCC2 transport modulators; HEK293-KCC2, thallium flux FluoZin2 fluorescence; actives lie on both sides; F/F0 rise rate, 10–20 s post-thallium; normalized thallium flux at 10 µM; AID 1715; 3,700 compounds, 23% hits; shares compounds with KCC2 mod;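 active = thallium flux slope more than 3 SD above or below the plate's solvent-only control mean, mostly below; inconclusive = the two repeat wells disagreed; inactive = no significant shift from solvent-only controls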;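 note: raw slope with 0.1% DMSO as baseline and bumetanide as block control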
# HEK counter1 – counter-screen for KCC2 modulators: effect in parental HEK293 cells | shares compounds with KCC2 mod | thallium flux FluoZin2, ouabain; baseline-ratio fluorescence slope, 10–20 s after thallium | thallium flux rate (normalised fluorescence) at 10 µM | 3,700 compounds, 46% hits | AID 1716;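 active = thallium flux rate significantly above the same plate's solvent-only control wells, beyond their mean plus 3 SD; inconclusive = the two replicate wells gave conflicting results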
# KCC2 ouabain – confirmation of human KCC2 modulators with ouabain | HEK293-KCC2, thallium flux FluoZin2 fluorescence; bidirectional: low = inhibitor, high = activator | raw Tl+ flux slope (below DMSO = inhibition, above = activation) at 10 µM | shares compounds with KCC2 mod | 3,700 compounds, 48% hits;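 active = thallium flux slope beyond 3 SD from same-plate DMSO control mean in most replicates, usually higher, sometimes lower; inconclusive = repeat tests gave conflicting results; inactive = no significant difference from controls in most replicates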;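 note: slope of initial-normalized fluorescence between seconds 10 and 20 after thallium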
# HEK293 Tl flux2 – counter-screen for KCC2 modulators: effect in parental HEK293 cells | thallium flux FluoZin-2 fluorescence slope | thallium flux slope at 10 µM | shares compounds with KCC2 mod | 3,700 compounds, 33% hits;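 active = thallium flux slope above the same plate's solvent-control mean plus 3 SD in both duplicate wells; inconclusive = duplicate wells that disagreed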;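 note: run without ouabain in cells lacking the KCC2 cotransporter; slope of fluorescence scaled to its starting value between 10 and 20 s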
# An asterisk follows results filed as active; u = inconclusive; x = no result given.
SMILES,NPY Y1 blocker,KCC2 mod,NPY-Y1 PAM-ag,NPY-Y2 PAM-ag,Furin inh,NPY Y2 blocker,NPY-Y2 confirm,NPY-Y1 potentiator,NPY-Y1 agonist 2,CNGC inhibitor,Y2 agonist ctr,KCC2 sec1,KCC2 bumet counter,KCC2 sec2,HEK counter1,KCC2 ouabain,HEK293 Tl flux2
CCC(=O)NNC(=S)NC(=O)c1ccc(C)cc1,2,7.6*,-4,4,-16,x,x,x,x,x,x,u,0.02*,0.03,0.013*,0.024,u
C=CCOC(=O)c1cn(CC)c2nc(C)ccc2c1=O,-1,-0.54,-5,6,-19,x,x,x,x,x,x,x,x,x,x,x,x
CC(=O)Nc1ccc2c(c1)CN(c1cc(C)ccc1C)CO2,4,0.037,11,8,-15,2,x,x,x,x,x,x,x,x,x,x,x
O=C(N/N=C/c1ccc(-c2cccc([N+](=O)[O-])c2)o1)c1ccccc1O,1,3.4*,0,-8,-3,x,x,x,x,x,x,0.011,0.024*,0.038,0.012*,0.032*,u
COc1ccc(-c2cc(C)nc(SCc3cccc(C(=O)O)c3)n2)cc1,6,-4.8*,0,-5,2,1,x,x,x,x,x,0.011,0.013*,0.034,0.009*,0.023,u
Cc1ccc(-n2c(C3CC3c3ccc(Cl)cc3)n[nH]c2=S)cc1 (stereo unspecified),0,-0.021,5,8,-16,3,x,x,x,x,x,x,x,x,x,x,x
O=S(=O)(Nc1nc2ccccc2nc1Nc1cccc(S(=O)(=O)N2CCCCC2)c1)c1ccccc1,-5,-3.5*,33,38*,-4,-2,74*,68*,65*,44*,58*,0.0063,0.0068,0.026,u,u,0.0097
Cc1ccc(Cl)cc1N1CCN(Cc2nnnn2Cc2ccco2)CC1,13,x,-8,-5,-20,9,x,x,x,x,x,x,x,x,x,x,x
COc1ccc(CNC(=S)NC(C)CCc2ccccc2)cc1 (stereo unspecified),7,-4.9*,-14,2,-15,x,x,x,x,x,x,0.0053*,u,u,0.0058*,0.013*,0.0098
C/C(=N\NC(N)=S)c1ccccc1,x,-0.048,0,-28,-13,x,x,x,x,x,x,x,x,x,x,x,x
O=C(c1cc(COc2c(F)cccc2F)on1)N1CCC(c2ccncc2)CC1,-7,x,-11,36*,-29,x,1,-38,-14,-7,4,u,0.0084*,u,0.0072,0.019*,0.01
CC(C)OC(=O)CSc1ncnc2c1cnn2Cc1ccccc1,-1,-3.6*,-12,-3,-17,3,x,x,x,x,x,0.0096,0.0072,0.032,0.0074,0.019,0.011
COc1cc(OC)c(NC(=O)c2ccccc2F)cc1Cl,9,x,-8,-3,-23,x,x,x,x,x,x,x,x,x,x,x,x
Cc1cccc(CSC(Nc2ccc(F)cc2)=C(C#N)C#N)c1,0,-5*,6,40*,-12,6,-11,-55,-30,-19,0,0.0073,0.0064,0.029,0.0057*,0.059*,0.01
O=C(COC(=O)c1ccc(S(=O)(=O)Nc2ccccc2)cc1)NCCC1=CCCCC1,1,-0.1,8,24,3,-1,x,x,x,x,x,x,x,x,x,x,x
CN(Cc1ccccc1)C(=O)COC(=O)c1cc(NS(=O)(=O)c2cccs2)ccc1O,-7,-3.5*,25,35*,-7,x,7,-10,-14,-1,-4,0.018,0.0046,0.022*,0.0066,0.014,0.01
O=C(Nc1nc(-c2ccccc2)cs1)c1ccccc1NS(=O)(=O)c1ccc(F)cc1,12,-6.5*,6,46*,-8,0,5,-8,-7,12,6,0.0058,u,0.017*,u,0.0096*,0.0097
CC(C)(C)C(=O)NC(=S)NCc1ccccc1,4,0.29,-14,3,-14,-1,x,x,x,x,x,x,x,x,x,x,x
O=c1[nH]nc(-c2ccccc2)c2ccccc12,x,0.16,-3,-4,-8,x,x,x,x,x,x,x,x,x,x,x,x
COCc1cc(C)nc2sc(C(=O)NN)c(-n3cccc3)c12,1,-1.3,-5,-20,-33,x,x,x,x,x,x,x,x,x,x,x,x
CSc1ccccc1NC(=S)N/N=C/c1cccn1Cc1ccc(F)cc1,-5,4.1*,18,0,2,x,x,x,x,x,x,0.0059,0.011*,0.032,0.011*,0.022,0.014*
COC(=O)c1sccc1NS(=O)(=O)c1ccc(OC)cc1,4,x,-35,31*,-20,0,-5,-8,-8,-9,5,0.0073,0.013*,0.035,0.012*,u,0.015*
Cc1cc(C)c(C#N)c(N2CCN(Cc3ccc4c(c3)OCO4)CC2)n1,9,x,-15,-9,-12,7,x,x,x,x,x,x,x,x,x,x,x
Fc1ccc(CSc2nncn2NC/C=C/c2ccccc2)cc1,2,x,4,4,-30,4,x,x,x,x,x,0.0082,0.004,u,0.0067,u,0.0092
